Like-named read-outs stand apart in the source and are kept apart here.
Key:
PKCα = PKCα (Mus musculus, UniProt P20444); test: Competition with [3H]PDBU binding to PKCα; conditions: for Ratio Ki crude/Ki pure: relative to unresolved library E/Z mixture
Procedure, shortened: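 Partially purified mouse PKCα; test compound in DMSO competed with [3H]PDBU. Pure compounds ran 6–7 ligand concentrations; ID50 from sigmoidal fit; Ki = ID50/(1+L/Kd). Crude library mixtures (unresolved E/Z) were tested at a single 1 μM, with Ki calculated from that concentration. The ratio compares crude with pure Ki. Triplicates per concentration; ≥3 independent experiments; mean ± SEM.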

MCF-10A cells = test: Cellular motility assay; format: cell-based, human; conditions: pure compounds, dose response, total area, 20 h
α-secretase = test: α-Secretase activation, secreted sAPPα by immunoblot densitometry in W4 cells; format: cell-based, rat; conditions: crude sample or control, 1 μM
AP-1 = AP-1 luciferase assay; format: cell-based, Balb/C; conditions: pure DAG-lactone 100 ng/mL, 18 h, normalized to TPA 10 ng/mL; L2-C11: both E- and Z-isomers
JB6 cells = test: Anchorage independent transformation in soft agar; format: cell-based, Balb/C; conditions: DAG-lactone 100 ng/mL, 14 days, normalized to TPA 10 ng/mL; L2-C11: both E- and Z-isomers
Procedure, shortened: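 JB6 cells (10^4) suspended in 0.33% top agar containing DMSO, TPA (10 ng/mL) or test compound (100 ng/mL), layered over 0.5% bottom agar also containing compound. Anchorage-independent colonies counted after 14 days by automated image analysis; colonies >8 cells scored as transformed. Four independent plates seeded. Mean colony number reported relative to TPA as 100%.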

LNCaP cells = test: Apoptosis and radiosensitization in LNCaP cells; format: cell-based, human; conditions: 10 and 20 μM, 16 h pretreatment, 24 h post radiation (20 Gy)
Procedure, shortened: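 LNCaP human prostate cancer cells were grown at 37°C, 5% CO2 in RPMI-1640 with 10% FCS, 2 mM L-glutamine, antibiotics and 10 mM HEPES (pH 7.2). FCS was replaced by 0.2% human albumin 24 h before the experiment. Cells were pretreated 16 h with test compound (10 or 20 μM), then irradiated (20 Gy). They were fixed 24 h later and stained with bis-benzimide. Cells with ≥3 apoptotic bodies were scored apoptotic by fluorescence microscopy. Mean of two experiments ± standard deviation.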

[1] = test system: GFP-tagged PKCα, β, δ and ε; test: Translocation of GFP-tagged PKC isoforms in CHO cells; format: cell-based, Chinese hamster; conditions: living CHO cells, 300 nM, confocal microscopy
Procedure, shortened: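 PKC isoforms were subcloned into a modified pEGFP-N1 plasmid to give GFP-tagged proteins, which were over-expressed in CHO cells. Localization was followed in real time by confocal microscopy before and after ligand treatment, with membrane translocation from cytosol taken as activation.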

[2] = Library 1, pure sample = E-isomer
[3] = Library 1, pure sample = Z-isomer
[4] = Library 2, pure sample = E-isomer

| Compound | Ratio Ki crude/Ki pure (PKCα; [2]) | Ratio Ki crude/Ki pure (PKCα; [4]) | further results |
| --- | --- | --- | --- |
| COc1ccc(/C=C2\CC(CO)(COC(=O)c3ccc(N(C)C)cc3)OC2=O)cc1 (centres unmarked) [L1-F5, (E)-{2-(Hydroxymethyl)-4-[(4-methoxyphenyl)methylene]-5-oxo-1-2,3-dihydrofuryl}methyl 4-(dimethylamino)benzoate] | 7.5 |  |  |
| COc1ccc(/C=C2\CC(CO)(COC(=O)c3c(C)cc(C)cc3C)OC2=O)cc1 (centres unmarked) [L1-F11, (E)-{2-(Hydroxymethyl)-4-[(4-methoxyphenyl)methylene]-5-oxo-2-2,3-dihydrofuryl}methyl 2,4,6-trimethylbenzoate] | 32.0 |  |  |
| CC(C)C(=O)OCC1(CO)C/C(=C/c2ccccc2C(F)(F)F)C(=O)O1 (centres unmarked) [L2-A1, (Z)-(2-(Hydroxymethyl)-5-oxo-4-{[2-(trifluoromethyl)phenyl]-methylene}-2-2,3-dihydrofuryl)methyl 2-methylpropanoate] |  |  | Ratio Ki crude/Ki pure (PKCα; Library 2, pure sample = Z-isomer): 0.51 |
| CCCCCC/C=C1/CC(CO)(COC(=O)c2c(C(C)C)cc(C(C)C)cc2C(C)C)OC1=O (centres unmarked) [L1-A12, (Z)-[4-Heptylidene-2-(hydroxymethyl)-5-oxo-2-2,3-dihydrofuryl]methyl 2,4,6-tris(methylethyl)benzoate] |  |  | Ratio Ki crude/Ki pure (PKCα; [3]): 50.4 |
| CCCC(CCC)C(=O)OCC1(CO)C/C(=C\c2ccc(F)c(Cl)c2)C(=O)O1 (centres unmarked) [L2-B10, (E)-{4-[(3-Chloro-4-fluorophenyl)methylene]-2-(hydroxymethyl)-5-oxo-2-2,3-dihydrofuryl}methyl 2-propylpentanoate] |  | 3.8 |  |
| COc1ccc(/C=C2\CC(CO)(COC(=O)c3c(C(C)C)cc(C(C)C)cc3C(C)C)OC2=O)cc1 (centres unmarked) [L1-F12, (E)-{2-(Hydroxymethyl)-4-[(4-methoxyphenyl)methylene]-5-oxo-2-2,3-dihydrofuryl}methyl 2,4,6-tris(methylethyl)benzoate] | 24.6 |  |  |
| CCCC(CCC)C(=O)OCC1(CO)C/C(=C\c2ccc(F)c(Br)c2)C(=O)O1 (centres unmarked) [L2-B12, (E)-{4-[(3-Bromo-4-fluorophenyl)methylene]-2-(hydroxymethyl)-5-oxo-2-2,3-dihydrofuryl}methyl 2-propylpentanoate] |  | 3.0 | Ki (PKCα): ~2 nM; induction of cell motility (MCF-10A cells): very weak effect on cell motility |
| O=C1OC(CO)(COC(=O)c2ccc([N+](=O)[O-])cc2)C/C1=C\c1ccc([N+](=O)[O-])cc1 (centres unmarked) [L1-H8, (E)-{2-(Hydroxymethyl)-4-[(4-nitrophenyl)methylene]-5-oxo-2-2,3-dihydrofuryl}methyl 4-nitrobenzoate] | 5.2 |  |  |
| CCCCC(/C=C1/CC(CO)(COC(=O)c2ccc([N+](=O)[O-])cc2)OC1=O)CC (centres unmarked) [L1-B8, (Z)-[4-(2-Ethylhexylidene)-2-(hydroxymethyl)-5-oxo-2-2,3-dihydrofuryl]methyl 4-nitrobenzoate] |  |  | Ratio Ki crude/Ki pure (PKCα; [3]): 1.4 |
| (E)-{4-[(3-Chloro-4-fluorophenyl)methylene]-2-(hydroxymethyl)-5-oxo-2-2,3-dihydrofuryl}methyl 2-propylpentanoate [L2-B11] |  | 6.3 | Ki (PKCα; read-out: Pure Sample Ki, Library 2 pure compound, E-isomer): 3.38 ± 0.15 nM |
| CCCCC(/C=C1/CC(CO)(COC(=O)c2ccc(N(C)C)cc2)OC1=O)CC (centres unmarked) [L1-B5, (Z)-[4-(2-Ethylhexylidene)-2-(hydroxymethyl)-5-oxo-2-2,3-dihydrofuryl]methyl 4-(dimethylamino)benzoate] |  |  | Ratio Ki crude/Ki pure (PKCα; [3]): 3.4 |
| CC(C)(C)C(=O)OCC1(CO)C/C(=C\c2ccc(F)c(Cl)c2)C(=O)O1 (centres unmarked) [L2-F10, (E)-{4-[(3-Chloro-4-fluorophenyl)methylene]-2-(hydroxymethyl)-5-oxo-2-2,3-dihydrofuryl}methyl 2,2-dimethylpropanoate] |  | 1.8 |  |
| CN(C)c1ccc(/C=C2\CC(CO)(COC(=O)c3ccc([N+](=O)[O-])cc3)OC2=O)cc1 (centres unmarked) [L1-E8, (E)-(4-{[4-(Dimethylamino)phenyl]methylene}-2-(hydroxymethyl)-5-oxo-2-2,3-dihydrofuryl)methyl 4-nitrobenzoate] | 5.8 |  |  |
| CCC(C(=O)OCC1(CO)C/C(=C\c2ccc(-c3ccc(C(F)(F)F)cc3)cc2)C(=O)O1)c1ccccc1 (centres unmarked) [L2-D6, (E)-[2-(Hydroxymethyl)-5-oxo-4-({4-[4-(trifluoromethyl)phenyl]phenyl}methylene)-2-2,3-dihydrofuryl]methyl 2-phenylbutanoate] |  | 5.8 | induction of cell motility (MCF-10A cells): mimics L2-C12 in terms of inducing cell motility |
| COc1ccc(C(=O)OCC2(CO)C/C(=C\c3ccc(N(C)C)cc3)C(=O)O2)cc1 (centres unmarked) [L1-E6, (E)-(4-{[4-(Dimethylamino)phenyl]methylene}-2-(hydroxymethyl)-5-oxo-2-2,3-dihydrofuryl)methyl 4-methoxybenzoate] | 8.7 |  | α-secretase activity (sAPPα) relative to untreated cells (100%) (α-secretase): 177% |
| CN(C)c1ccc(/C=C2\CC(CO)(COC(=O)c3ccc(N(C)C)cc3)OC2=O)cc1 (centres unmarked) [L1-E5, (E)-(4-{[4-(Dimethylamino)phenyl]methylene}-2-(hydroxymethyl)-5-oxo-2-2,3-dihydrofuryl)methyl 4-(dimethylamino)benzoate] | 10.6 |  |  |
| CCCCC(CC)C(=O)OCC1(CO)C/C(=C\c2ccc(N(C)C)cc2)C(=O)O1 (centres unmarked) [L1-E2, (E)-(4-{[4-(Dimethylamino)phenyl]methylene}-2-(hydroxymethyl)-5-oxo-2-2,3-dihydrofuryl)methyl 2-ethylhexanoate] | 7.4 |  |  |
| CCCCC(CC)C(=O)OCC1(CO)C/C(=C\c2ccc(Cl)cc2)C(=O)O1 (centres unmarked) [L2-C8, (E)-{4-[(4-Chlorophenyl)methylene]-2-(hydroxymethyl)-5-oxo-2-2,3-dihydrofuryl}methyl 2-ethylhexanoate] |  | 4.3 | AP-1 activation (AP-1 dependent luciferase activity) (AP-1): able to induce AP-1 activation; transforming activity (anchorage independent colonies) (JB6 cells): significant transforming activity |
| CCCC(CCC)C(=O)OCC1(CO)C/C(=C\c2ccc(F)cc2)C(=O)O1 (centres unmarked) [L2-B7, (E)-{4-[(4-Fluorophenyl)methylene]-2-(hydroxymethyl)-5-oxo-2-2,3-dihydrofuryl}methyl 2-propylpentanoate] |  | 3.0 | AP-1 activation (AP-1 dependent luciferase activity) (AP-1): very strong AP-1 transcription factor activation; transforming activity (anchorage independent colonies) (JB6 cells): minimal transforming properties; induction of apoptosis (LNCaP cells): induction of apoptosis |
| CCCCC(CC)C(=O)OCC1(CO)C/C(=C\c2ccc(F)c(Br)c2)C(=O)O1 (centres unmarked) [L2-C12, (E)-{4-[(3-Bromo-4-fluorophenyl)methylene]-2-(hydroxymethyl)-5-oxo-2-2,3-dihydrofuryl}methyl 2-ethylhexanoate] |  | 2.9 | translocation of PKC isozymes α, β, δ and ε [1]: translocated very quickly; induction of cell motility (MCF-10A cells): induced cell motility |
| COc1ccc(/C=C2\CC(CO)(COC(=O)c3ccc(OC)cc3)OC2=O)cc1 (centres unmarked) [L1-F6, (E)-{2-(Hydroxymethyl)-4-[(4-methoxyphenyl)methylene]-5-oxo-1-2,3-dihydrofuryl}methyl 4-methoxybenzoate] | 2.6 |  |  |
| CCCC(CCC)C(=O)OCC1(CO)C/C(=C\c2ccc(C(F)(F)F)cc2)C(=O)O1 (centres unmarked) [L2-B4, (E)-(2-(Hydroxymethyl)-5-oxo-4-{[4-(trifluoromethyl)phenyl]methylene}-2-2,3-dihydrofuryl)methyl 2-propylpentanoate] |  | 5.6 | AP-1 activation (AP-1 dependent luciferase activity) (AP-1): very strong AP-1 transcription factor activation; transforming activity (anchorage independent colonies) (JB6 cells): minimal transforming properties; induction of apoptosis (LNCaP cells): induction of apoptosis |
| COc1ccc(C(=O)OCC2(CO)C/C(=C\c3ccc([N+](=O)[O-])cc3)C(=O)O2)cc1 (centres unmarked) [L1-H6, (E)-{2-(Hydroxymethyl)-4-[(4-nitrophenyl)methylene]-5-oxo-2-2,3-dihydrofuryl}methyl 4-methoxybenzoate] | 2.7 |  |  |

From article PMC2574997 (Journal of medicinal chemistry, 2008)
